Bioassay records deposited in PubChem BioAssay by several laboratories.
Only some compounds are listed: those with a hit (about 1.9% of all), similar ones and a draw of the others.
ARFGAP1 inhibitor: rat ARFGAP1 inhibition. Q62848. Arfgap1-stimulated ARF1 GTP hydrolysis, GDP FP detection. inhibition, % at 16.5 µM. actives 0.26% (n = 360,000). AID 651572;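 active = inhibition above a per-plate limit, mean inhibition of low control wells plus 3 SD, cut at about 25% in these data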
Target sequence (Q62848 1-136 limits assumed): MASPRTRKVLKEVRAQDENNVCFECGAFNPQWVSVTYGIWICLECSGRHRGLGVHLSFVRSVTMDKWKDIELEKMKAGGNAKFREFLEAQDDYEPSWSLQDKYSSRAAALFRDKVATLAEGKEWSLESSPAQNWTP
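Material: truncated rat Arfgap1 GAP domain; Incubation: compound-enzyme preincubation 20 min, reaction 120 min, detection 60 min, 25 °C; Read-out: percent inhibition of Arfgap1-stimulated GTP hydrolysis; Technique: FP, GDP Alexa 633 tracer displaced from anti-GDP antibody, 620/688 nm; Controls: No-Arfgap1 wells (100%) versus DMSO full-reaction wells (0%); Replication: single well per compound.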
FGF22 binding: FGF22 (human) thermal shift binding; Q9HCT0; recombinant FGF22 thermal shift, SYPRO orange fluorescence; percent of sucrose octasulfate shift, DMSO zero; activity (Tm shift, normalised), % at 9.99 µM; actives 1.5% (n = 340,000);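 active = mean Tm shift, scaled 0 neutral to 100 positive control, at about 1.3% or above, every replicate too, limit read from the data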
Target sequence (Q9HCT0 whole entry, looked up): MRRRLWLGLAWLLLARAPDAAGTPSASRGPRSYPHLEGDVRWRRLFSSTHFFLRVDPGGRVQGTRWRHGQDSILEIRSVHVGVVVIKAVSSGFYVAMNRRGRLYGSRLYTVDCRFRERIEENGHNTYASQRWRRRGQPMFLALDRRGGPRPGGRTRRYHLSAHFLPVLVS
Rtt109 Vps75: inhibitors of Candida albicans Rtt109/Vps75 histone acetyltransferase. Q5AAJ8. purified Rtt109/Vps75, ThioGlo CoA-SH fluorescence, 4 h. inhibition, % at 34.9 µM. actives 0.16% (n = 330,000). AID 540336;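 active = inhibition of at least 50% in every replicate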
Target sequence (Q5AAJ8 whole entry, looked up): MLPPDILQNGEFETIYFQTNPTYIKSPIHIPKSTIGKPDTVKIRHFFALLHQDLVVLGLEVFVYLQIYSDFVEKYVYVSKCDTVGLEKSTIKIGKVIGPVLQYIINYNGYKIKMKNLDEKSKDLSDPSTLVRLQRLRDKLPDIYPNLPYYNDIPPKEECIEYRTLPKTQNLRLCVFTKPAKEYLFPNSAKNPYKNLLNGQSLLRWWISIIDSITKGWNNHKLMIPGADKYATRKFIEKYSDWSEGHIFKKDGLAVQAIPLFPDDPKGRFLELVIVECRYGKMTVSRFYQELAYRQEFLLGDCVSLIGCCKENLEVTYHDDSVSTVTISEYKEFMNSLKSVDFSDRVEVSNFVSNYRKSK
ASAP1 GAP inh: ASAP1 ArfGAP inhibition. Q9ULH1. ASAP1-stimulated ARF1 GTP hydrolysis, GDP FP detection. inhibition, % at 16.5 µM. actives 0.19% (n = 360,000). AID 624377; in the data active = inhibition above about 25%
Efflux pump mplx: blocks antifungal efflux pumps in multiplex yeast assay. S. cerevisiae Candida pump triplex, Nile Red efflux. inhibition, % at 10 µM. actives 0.44% (n = 330,000);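 active = plate passing quality check with inhibition over a set limit, or well fluorescence over plate mean plus 4 SD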;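 also: Nile Red retained in pooled yeast measured as flow cytometry median fluorescence; higher means more Nile Red kept so more efflux inhibition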
Yeast cmpd fluor: flagged as fluorescent in efflux inhibitor counter-screen. S. cerevisiae AD/pABC3, compound fluorescence, flow cytometry. actives 4% (n = 1,700). shares compounds with Efflux pump mplx. fluorescence ratio to DMSO, % at 10 µM;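 active = fluorescence ratio to DMSO above its plate's cutoff, the plate mean ratio plus 5 SD, cut at about 210% in these data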;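 also: unstained yeast with no Nile Red so the signal is compound autofluorescence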
Mdr1 pump inh: blocks the Candida albicans Mdr1 efflux pump in yeast | inhibition, % at 10 µM | AID 588518 | S. cerevisiae AD/CaMDR1, Nile Red efflux, flow cytometry | shares compounds with Efflux pump mplx | actives 1% (n = 1,700); in the data active = inhibition above about 26%;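 also: higher means more Nile Red retained so more efflux inhibition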
Cdr2 pump inh: inhibitors of Candida albicans Cdr2 efflux pump; Nile Red retention ratio vs DMSO, % at 10 µM; AID 588520; S. cerevisiae AD/CaCDR2, Nile Red retention, flow cytometry; actives 4% (n = 1,700); shares compounds with Efflux pump mplx; in the data active = Nile Red retention ratio vs DMSO above about 190%;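 also: higher ratio means more blocking of Cdr2 efflux of the dye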
CaCdr1 efflux inh: inhibitors of Candida albicans Cdr1 efflux pump; S. cerevisiae AD/CaCDR1, Nile Red efflux, flow cytometry; inhibition, % at 10 µM; shares compounds with Efflux pump mplx; actives 1% (n = 1,700);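 active = inhibition above the screen-wide mean plus twice its standard deviation, cut at about 32% in these data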
Hits are given with their value; – = inactive; · = no result given.

SMILES	ARFGAP1 inhibitor	FGF22 binding	Rtt109 Vps75	ASAP1 GAP inh	Efflux pump mplx	Yeast cmpd fluor	Mdr1 pump inh	Cdr2 pump inh	CaCdr1 efflux inh
COc1ccccc1C(=O)COC(=O)CN1C(=O)C2CC=CCC2C1=O (stereo unspecified)	–	–	–	–	–	·	·	·	·
CCCCN(CC)CCNC(=O)c1cc2c(-c3ccc(Cl)cc3)nn(C)c2s1	–	–	–	–	–	·	·	·	·
Cc1ccccc1OCCNc1cc(N2CCN(CCO)CC2)ccc1[N+](=O)[O-]	–	·	–	–	19	–	–	–	–
Cc1noc(C)c1S(=O)(=O)Nc1ccc2c(c1)C(=O)N([C@@H](C)CO)C[C@@H](C)[C@@H](CN(C)C(=O)Nc1cccc3ccccc13)OCCCC[C@@H](C)O2	·	–	·	·	·	·	·	·	·
CC(C)(C)c1ccc(-n2ncc3c2CCCC3NC(=O)c2cnccn2)cc1 (stereo unspecified)	–	–	–	–	0.5	–	–	–	–
COc1ccc(C(=O)C2CCCN(C(=O)Cn3cncn3)C2)cc1OC (stereo unspecified)	–	–	–	–	–	·	·	·	·
O=C(Cc1ccc(Cl)cc1)NC(=S)Nc1ccccc1N1CCOCC1	–	·	–	–	1.4	–	–	–	–
COc1ccc(CNC(=O)C(=O)NCC2OCCN2S(=O)(=O)c2ccc(C)cc2)cc1 (stereo unspecified)	–	–	–	–	–	–	–	–	–
O=[N+]([O-])c1cccc(-c2nc3ccccc3s/c2=N/O)c1	–	–	–	–	0.7	–	–	–	–
O=C(NC(=S)Nc1ccc2[nH]c(=O)[nH]c2c1)c1cncc(Br)c1	–	–	–	–	0.8	–	–	–	–
O=C(NC1CCS(=O)(=O)C1)/C(=C\c1ccco1)NC(=O)c1ccccc1 (stereo unspecified)	–	–	–	–	–	·	·	·	·
CCOc1ncccc1C(=O)OCc1ccc(C(=O)OC)cc1	–	–	–	–	1.4	–	–	–	–
Cc1ccc(S(=O)(=O)NN2C(=O)/C(=C/c3cccs3)SC2=S)cc1	–	–	–	–	–	–	–	–	–
O=C(CCc1c[nH]c2ccccc12)Nc1ccc(Nc2ccncc2)cc1	–	–	·	–	·	·	·	·	·
NC(=O)CNc1ncc(C(F)(F)F)cc1Cl	–	–	–	–	–	·	·	·	·
CC1Oc2ccccc2N(CC(=O)c2ccc(F)cc2)C1=O (stereo unspecified)	–	–	–	–	1.1	–	–	–	–
CC(/C=N/NC(=O)c1ccncc1)=C\c1ccccc1	–	–	·	–	–	·	·	·	·
CCSc1cc(N2CCCC2)nc(-c2ccc(Cl)cc2)n1	–	–	–	–	–	–	–	–	–
CCOc1ccc(CNC(=O)NS(=O)(=O)c2ccc(OC)cc2)cc1	–	·	–	–	5.9	–	–	–	–
O=C(CSc1nnc(Cc2cccs2)n1Cc1ccco1)Nc1ccc(Cl)cc1Cl	–	·	–	–	–	–	–	–	–
CC(C)(C)Nc1nc(Cl)nc(Nc2ccccc2)n1	–	–	–	–	–	·	·	·	·
O=C(Nc1cccc(Cl)c1)N[C@@H]1CC[C@@H](CCn2cc(Cc3ccccc3)nn2)O[C@H]1CO	·	–	·	·	·	·	·	·	·
CCN(CC)c1ccc(/C=C(/C#N)c2nc3ccc(C)cc3[nH]2)c(OC(C)C)c1	–	–	–	–	–	·	·	·	·
CCN(CC)S(=O)(=O)c1cc(NC(=O)c2ccc(Br)s2)ccc1C	–	–	–	–	–	·	·	·	·
CSc1ccccc1C(=O)C1CCCN(C(=O)c2cc(C(C)C)no2)C1 (stereo unspecified)	–	–	–	–	–	·	·	·	·
SMILES	ARFGAP1 inhibitor	FGF22 binding	Rtt109 Vps75	ASAP1 GAP inh	Efflux pump mplx	Yeast cmpd fluor	Mdr1 pump inh	Cdr2 pump inh	CaCdr1 efflux inh
CC(=O)Nc1cc(-c2ccc(N3CCN(C)CC3)cc2)cn2c(-c3ccccc3)cnc12	–	–	·	–	·	·	·	·	·
CC(NC(=O)/C=C/c1ccco1)c1nc2ccccc2n1Cc1c(Cl)cccc1Cl (stereo unspecified)	–	–	–	–	11	–	–	–	–
COc1ccc2[nH]cc(/C=C/c3cc[n+](C)cc3)c2c1	–	–	–	–	–	419	–	–	–
O=C1/C(=C/C=C/c2ccco2)SC(=S)N1c1ccc(O)cc1	–	–	–	–	–	·	·	·	·
O=C(N/N=C/c1cc(Br)ccc1O)c1ccncc1	–	–	–	–	–	·	·	·	·
CN1CCN(c2ccc(Cl)cc2NC(=O)c2cccc(S(=O)(=O)N(C)C)c2)CC1	–	–	–	–	–	·	·	·	·
Cc1ccc(-c2cc(C(=O)Nc3ccc(S(=O)(=O)Nc4onc(C)c4C)cc3)c3ccccc3n2)cc1	–	1.7	–	–	0.6	–	–	–	–
CCCCC(NC(=O)Cc1c(C)c2cc3c4c(oc3cc2oc1=O)CCCC4)C(=O)O (stereo unspecified)	–	–	–	–	–	·	·	·	·
CCCN1CCN(C(=O)Cn2ncc3c([nH]c4ccc(C)cc43)c2=O)CC1	–	–	–	–	–	·	·	·	·
COc1ccc(/C=N/Nc2cc(N3CCOCC3)ncn2)c(OC)c1	–	–	–	–	–	·	·	·	·
Cc1ccc(Cn2nnc3c(=O)[nH]c(C4CCN(S(=O)(=O)c5ccc(C)cc5)CC4)nc32)cc1	–	·	–	–	–	–	–	–	–
O=C(CC1C[C@H](C(=O)N2CCOCC2)[C@@]2(CCC3CCCC3)c3[nH]c4ccccc4c3CCN2C1=O)NCCN1CCOCC1 (stereo partly specified)	–	–	–	–	–	·	·	·	·
Cn1c(Cc2ccccc2)nnc1SCC(=O)Nc1ccc(N2CCOCC2)cc1	–	–	–	–	1.3	–	–	–	–
COc1cccc(NC(=S)N2CCc3cc(OC)c(OC)cc3C2)c1	–	–	–	–	–	–	–	–	–
Cc1c(NC(=O)CSc2ccccn2)c(=O)n(-c2ccccc2)n1C	–	·	·	–	–	·	·	·	·
CN1[C@@H]2c3ccc(/C=C/c4ccccc4)c(=O)n3C[C@@H]2[C@@H](CO)[C@@H]1C(=O)NCCCN1CCOCC1	·	–	·	·	·	·	·	·	·
CN(CC(=O)N1CCN(c2ccc(F)cc2)CC1)S(=O)(=O)c1ccc(F)cc1	–	·	–	–	–	·	·	·	·
O=C(COC(=O)[C@H](Cc1ccccc1)NC(=O)c1cccs1)NC1CCCCC1	–	·	–	–	18	–	–	–	–
O=C(Cc1cccnc1)N[C@@H]1CC[C@H](CCn2cc(-c3ccccc3F)nn2)O[C@H]1CO	·	–	·	·	·	·	·	·	·
C/C(=N\NC(=O)COc1ccccc1)c1ccc(O)cc1	–	–	–	–	–	·	·	·	·
Cn1cccc1CNC(=O)Nc1ccc(Cl)c(Cl)c1	–	·	–	–	–	·	·	·	·
CC(=O)Nc1sc2c(c1C(c1ccc(Cl)cc1)N1CCOCC1)CCCC2 (stereo unspecified)	–	·	–	–	1.5	–	–	–	–
CCOC(=O)CSc1nc2sc(C)c(C)c2c(=O)n1C	–	·	–	–	–	·	·	·	·
